Experimental data reported in ChEMBL document CHEMBL5244268, “Preventing Candida albicans biofilm formation using aromatic-rich piperazines” (Bioorg Med Chem, 2020).
In brackets after ≈: the same amount, converted by molar mass. Activity calls are given as the source filed them. No cut-off for these calls is given here.

Legend:
Candida albicans [1] = assay: Antifungal activity against Candida albicans ATCC 28366 assessed as reduction in fungal growth incubated for 24 hrs by plate count determination; format: functional, organism-based
Candida albicans [2] = assay: Antibiofilm activity against Candida albicans ATCC 28366 incubated for 24 to 48 hrs by crystal violet staining based absorbance spectrometry analysis; format: functional, organism-based; settings: time 24-48 hrs
Method in brief: (§1)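 Overnight cultures (37 °C, aerobic, Sabouraud pH 7.0) adjusted to OD660 0.2, mixed 1:1 with two-fold serial dilutions in medium and incubated at 37 °C. Biofilm stained with crystal violet, dye released in 75% ethanol, A550 read. Growth relative to compound-free wells (100%) after blank subtraction. At least two independent experiments in triplicate, t test.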

Candida albicans [3] = assay: Antibiofilm activity against Candida albicans ATCC 28366 assessed as disruption of preformed biofilm incubated for 12 hrs by crystal violet staining based absorbance spectrometry analysis; format: functional, organism-based
Method in brief: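 Mature biofilms grown 36 to 48 h in Sabouraud pH 7.0 without compound; medium and free cells removed, rinsed with 50 mM PBS pH 7.0, then two-fold serial dilutions in PBS added for 12 h at 37 °C. Residual biofilm stained with crystal violet, dye released in 75% ethanol, A550 read. PBS-treated biofilms as controls.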

Candida albicans [4] = assay: Antibiofilm activity against Candida albicans ATCC 28366 at up to 96 ug/ml incubated for 24 to 48 hrs by crystal violet staining based absorbance spectrometry analysis; format: functional, organism-based; settings: dose <= 96.0 µg/ml, time 24-48 hrs; method in brief: as §1
Candida albicans [5] = assay: Antibiofilm activity against Candida albicans ATCC 28366 at 48 ug/ml incubated for 24 to 48 hrs by crystal violet staining based absorbance spectrometry analysis; format: functional, organism-based; settings: dose 48.0 µg/ml, time 24-48 hrs; method in brief: as §1
Candida albicans [6] = assay: Antifungal activity against Candida albicans ATCC 28366 assessed as inhibition of fungal growth incubated for 24 hrs by plate count determination; format: functional
Method in brief: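 Biofilm-assay setup (Sabouraud pH 7.0, inoculum OD660 0.2, serial two-fold dilutions, 37 °C). […] Highest value kept when replicates differ. At least two independent experiments in triplicate.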

Candida albicans [7] = assay: Antibiofilm activity against Candida albicans ATCC 28366 assessed as inhibition of biofilm formation at 0.5 to 32 ug/ml incubated for 24 to 48 hrs by crystal violet staining based absorbance spectrometry analysis; format: functional, organism-based; settings: dose 0.5-32 µg/ml, time 24-48 hrs; method in brief: as §1
Candida albicans [8] = assay: Antifungal activity against Candida albicans ATCC 28366 assessed as reduction in fungal growth at up to 64 ug/ml incubated for 24 hrs by plate count determination; format: functional, organism-based; settings: dose <= 64.0 µg/ml
Candida albicans [9] = assay: Antibiofilm activity against Candida albicans ATCC 28366 at 1 ug/ml incubated for 24 to 48 hrs by crystal violet staining based absorbance spectrometry analysis; format: functional, organism-based; settings: dose 1.0 µg/ml, time 24-48 hrs; method in brief: as §1
Candida albicans [10] = assay: Antibiofilm activity against Candida albicans LAM-1 at 4 ug/ml incubated for 24 to 48 hrs by crystal violet staining based absorbance spectrometry analysis; format: functional, organism-based; settings: dose 4.0 µg/ml, time 24-48 hrs; method in brief: as §1
Candida albicans [11] = assay: Antibiofilm activity against Candida albicans ATCC 28366 assessed as reduction in fungal growth at 1 to 4 ug/ml incubated for 4 hrs in spider medium by plate count determination; format: functional, organism-based; settings: dose 1-4 µg/ml
Method in brief: (§2)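 After the 4 h, 37 °C morphogenesis incubation in Spider medium (YPD overnight inoculum, 50 µL into 5 mL), OD660 measured to follow fungal growth; C. albicans viability confirmed by plate count.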

Candida albicans [12] = assay: Antibiofilm activity against Candida albicans ATCC 28366 assessed as short hyphae formation at 2 ug/ml incubated for 4 hrs in spider medium by microscopic analysis; format: functional, organism-based; settings: dose 2.0 µg/ml
Method in brief: (§3)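 Yeast-form cells grown overnight in YPD at 30 °C. 50 µL inoculated into 5 mL hypha-inducing medium (e.g., Spider: 1% nutrient broth, 1% mannitol, 0.2% K2HPO4, pH 7.2) containing two-fold dilutions, then 4 h at 37 °C. At least 100 cells per replicate counted as hypha (pseudohyphae and intermediates included) or yeast. Compound-free control for maximal conversion. At least two independent experiments in triplicate.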

[13] = Cytotoxicity against human B11 cells assessed as reduction in cell viability at 96 ug/ml incubated for 2 hrs by MTT assay; format: toxicity, cell-based; settings: b11, 2 h, dose 96 µg/ml
Method in brief: (§4)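 B11 human oral epithelial cells in K-SFM with bovine pituitary extract and EGF, grown to confluence (1 × 10⁵ cells/well, 37 °C, 5% CO2). Treated with two-fold dilutions from 96 to 1.5 µg/mL for 2 or 24 h, then MTT viability read. Triplicate, mean ± SD.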

Candida albicans [14] = assay: Antibiofilm activity against FITC labeled Candida albicans ATCC 28366 in human GMSM-K cells assessed as reduction in fungal adherence to cells incubated for 4 hrs by fluorescence microscopic analysis; format: functional, organism-based; settings: dose 6-48 µg/ml
Method in brief: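 Confluent GMSM-K monolayers (DMEM, 10% FBS) pre-incubated 30 min with two-fold dilutions in DMEM (37 °C, 5% CO2). FITC-labelled yeast (0.03 mg/mL FITC in 0.5 M NaHCO3 pH 8, 30 min, 37 °C) added at MOI 10³ for 4 h. After PBS washes, fluorescence read (ex 495/em 525 nm) as % of compound-free wells. Two independent experiments in triplicate.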

Candida albicans [15] = assay: Antibiofilm activity against Candida albicans ATCC 28366 assessed as inhibition of morphogenesis at 1 to 4 ug/ml incubated for 4 hrs in spider medium by microscopic analysis; format: functional, organism-based; settings: dose 1-4 µg/ml; method in brief: as §3
Candida albicans [16] = assay: Antibiofilm activity against Candida albicans ATCC 28366 assessed as inhibition of nitrogen deprivation induced morphological switching at 1 to 4 ug/ml incubated for 4 hrs in SLAD media by microscopic analysis; format: functional, organism-based; settings: dose 1-4 µg/ml; method in brief: as §3
Candida albicans [17] = assay: Antibiofilm activity against Candida albicans ATCC 28366 assessed as inhibition of filamentation at 2 ug/ml incubated for 4 hrs in Lee's medium by microscopic analysis; format: functional, organism-based; settings: dose 2.0 µg/ml; method in brief: as §3
[18] = Cytotoxicity against human B11 cells assessed as reduction in cell viability at >=24 ug/ml incubated for 24 hrs by MTT assay; format: toxicity, cell-based; settings: b11, 24 h, dose > 24 µg/ml; method in brief: as §4
Candida albicans [19] = assay: Antibiofilm activity against Candida albicans LAM-1 assessed as reduction in fungal growth at 1 to 4 ug/ml incubated for 4 hrs in spider medium by plate count determination; format: functional, organism-based; settings: dose 1-4 µg/ml; method in brief: as §2
Candida albicans [20] = assay: Antibiofilm activity against Candida albicans ATCC 28366 assessed as inhibition of N-acetylglucosamine induced morphological switching at 1 to 4 ug/ml incubated for 4 hrs by microscopic analysis; format: functional, organism-based; settings: dose 1-4 µg/ml; method in brief: as §3
Candida albicans [21] = assay: Antibiofilm activity against Candida albicans ATCC 28366 assessed as small subpopulation of hyphae formation at 2 ug/ml incubated for 4 hrs in spider medium by microscopic analysis; format: functional, organism-based; settings: dose 2.0 µg/ml; method in brief: as §3
Candida albicans [22] = assay: Antibiofilm activity against Candida albicans ATCC 28366 assessed as reduction in filamentation by measuring joint hyphae cell elongation at 1 ug/ml incubated for 4 hrs in spider medium by microscopic analysis; format: functional, organism-based; settings: dose 1.0 µg/ml; method in brief: as §3
Candida albicans [23] = assay: Antibiofilm activity against Candida albicans ATCC 28366 assessed as inhibition of morphological switching at 1 ug/ml incubated for 4 hrs in YPD medium with fetal bovine serum by microscopic analysis; format: functional, organism-based; settings: dose 1.0 µg/ml; method in brief: as §3
Candida albicans [24] = assay: Antibiofilm activity against Candida albicans ATCC 28366 assessed as reduction in hyphae formation at 4 ug/ml incubated for 4 hrs in spider medium by microscopic analysis; format: functional, organism-based; settings: dose 4.0 µg/ml; method in brief: as §3

Which results are given for `CN1C[C@H](Cc2ccc(O)cc2)N(C)C[C@@H]1Cc1ccc(O)cc1`?
Activity (Candida albicans [1]): inactive; Activity (Candida albicans [2]): inactive

With `CN1C[C@H](Cc2ccc(OCc3ccccc3)cc2)N(C)C[C@@H]1Cc1ccc(OCc2ccccc2)cc1` as the molecule, how does the Activity (Candida albicans [1]) read?
The Activity was “inactive”.

And the Activity (Candida albicans [2])?
Its Activity is “inactive”.

For `Oc1ccc(C[C@@H]2CN[C@H](Cc3ccc(O)cc3)CN2)cc1`, which Activity (Candida albicans [1]) is on record?
The Activity was “inactive”.

And the Activity (Candida albicans [2])?
Its Activity is “inactive”.

What about the Activity (Candida albicans [3]) of the same molecule?
The Activity was “inactive”.

With `CN1C[C@H](Cc2ccccc2)N(C)C[C@H]1Cc1ccccc1` as the molecule, how does the Activity (Candida albicans [4]) read?
The Activity was “inactive”.

With `c1ccc(COc2ccc(C[C@H]3CN[C@H](Cc4ccc(OCc5ccccc5)cc4)CN3)cc2)cc1` as the molecule, how does the Activity (Candida albicans [3]) read?
The Activity was “inactive”.

What about the Activity (Candida albicans [5]) of the same molecule?
Its Activity is “Active”.

And the MIC (Candida albicans [6])?
Its MIC is over 128 mg/L.

Which results are given for `c1ccc(COc2ccc(C[C@H]3CN[C@H](Cc4ccccc4)CN3)cc2)cc1`?
inhibition (Candida albicans [7]): Active; Activity (Candida albicans [3]): inactive; Activity (Candida albicans [8]): inactive

For `c1ccc(C[C@H]2CN[C@@H](Cc3ccccc3)CN2)cc1`, which Activity (Candida albicans [3]) is on record?
Its Activity is “inactive”.

What about the Activity (Candida albicans [4]) of the same molecule?
The Activity was “inactive”.

What does the source list for `c1ccc(COc2ccc(C[C@H]3CN[C@@H](Cc4ccccc4)CN3)cc2)cc1`?
Activity (Candida albicans [9]): Active; inhibition (Candida albicans [7]): Active; Activity (Candida albicans [10]): Active; Activity (Candida albicans [3]): inactive; Activity (Candida albicans [8]): inactive; Activity (Candida albicans [11]): inactive; Activity (Candida albicans [12]): Active; Activity [13]: Toxic; Activity (Candida albicans [14]): Dose-Dependent Effect; inhibition (Candida albicans [15]): Active; inhibition (Candida albicans [16]): inactive; inhibition (Candida albicans [17]): Active; Activity [18]: Toxic; Activity (Candida albicans [19]): inactive; inhibition (Candida albicans [20]): inactive; Activity (Candida albicans [21]): Active; Activity (Candida albicans [22]): inactive; MIC (Candida albicans [6]): 96 mg/L (≈ 258 µM); inhibition (Candida albicans [23]): Active; Activity (Candida albicans [24]): Active

Which results are given for `c1ccc(C[C@@H]2CN[C@H](Cc3ccccc3)CN2)cc1`?
Activity (Candida albicans [3]): inactive; Activity (Candida albicans [4]): inactive

What does the source list for `c1ccc(COc2ccc(C[C@@H]3CN[C@H](Cc4ccccc4)CN3)cc2)cc1`?
inhibition (Candida albicans [7]): Active; Activity (Candida albicans [3]): inactive; Activity (Candida albicans [8]): inactive; Activity (Candida albicans [11]): inactive; inhibition (Candida albicans [15]): Active; Activity (Candida albicans [19]): inactive
